The values that follow come from ChEMBL document CHEMBL4673301, “Design, synthesis, and anti-proliferative evaluation of new quinazolin-4(3H)-ones as potential VEGFR-2 inhibitors” (Bioorg Med Chem, 2021).

SMILES strings stand for the structures.

The subject of assay [1] is HepG2. The experiment in a line: Antiproliferative activity against human HepG2 cells assessed as reduction in cell viability incubated for 24 hrs by MTT assay. In kind it is functional, cell-based. Conditions: HepG2, 24 h. In a few lines: (§1)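 Cells from ATCC grown in RPMI-1640 with 10% FBS, penicillin 100 unit/ml and streptomycin 100 μg/ml at 37 °C, 5% CO2. Seeded at 1.0 x 10^4 cells/well for 48 h, then exposed to a range of compound concentrations for 24 h. MTT (5 mg/ml) added for 4 h, formazan dissolved in DMSO, A570 read. Viability taken as % of untreated. Duplicate wells, at least three independent IC50 determinations.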
(In general: Tetrazolium assays rely on reduction of a dye to a coloured formazan, in cell work by metabolically active cells.)

Assay [2] concerns MCF7. Description: Antiproliferative activity against human MCF7 cells assessed as reduction in cell viability incubated for 24 hrs by MTT assay. In kind it is functional, cell-based. The following applies: MCF7, 24 h. In short, it runs like this:
as §1

In assay [3] the test system is HCT-116. Description: Antiproliferative activity against human HCT-116 cells assessed as reduction in cell viability incubated for 24 hrs by MTT assay. In kind it is functional, cell-based. Conditions: HCT-116, 24 h. In short, it runs like this: as §1
Assay [4] addresses Vascular endothelial growth factor receptor 2 (Homo sapiens, UniProt P35968).
Assay [5] has as its system HepG2. Description: Potency index, ratio of IC50 of sorafenib to IC50 of compound for antiproliferative activity against human HepG2 cells assessed as reduction in cell viability incubated for 24 hrs by MTT assay. In kind it is functional.
The test system of assay [6] is MCF7. Description: Potency index, ratio of IC50 of sorafenib to IC50 of compound for antiproliferative activity against human MCF7 cells assessed as reduction in cell viability incubated for 24 hrs by MTT assay. In kind it is functional.
Assay [7] deals with HCT-116. Description: Potency index, ratio of IC50 of sorafenib to IC50 of compound for antiproliferative activity against human HCT-116 cells assessed as reduction in cell viability incubated for 24 hrs by MTT assay. In kind it is functional.
In assay [8] the test system is MCF7. Description: Potency index, ratio of IC50 of doxorubicin to IC50 of compound for antiproliferative activity against human MCF7 cells assessed as reduction in cell viability incubated for 24 hrs by MTT assay. In kind it is functional.
In assay [9] the test system is HCT-116. Description: Potency index, ratio of IC50 of doxorubicin to IC50 of compound for antiproliferative activity against human HCT-116 cells assessed as reduction in cell viability incubated for 24 hrs by MTT assay. In kind it is functional.
Assay [10] relates to HepG2. The experiment in a line: Potency index, ratio of IC50 of doxorubicin to IC50 of compound for antiproliferative activity against human HepG2 cells assessed as reduction in cell viability incubated for 24 hrs by MTT assay. In kind it is functional.

Chain of Vascular endothelial growth factor receptor 2 (P35968 whole entry): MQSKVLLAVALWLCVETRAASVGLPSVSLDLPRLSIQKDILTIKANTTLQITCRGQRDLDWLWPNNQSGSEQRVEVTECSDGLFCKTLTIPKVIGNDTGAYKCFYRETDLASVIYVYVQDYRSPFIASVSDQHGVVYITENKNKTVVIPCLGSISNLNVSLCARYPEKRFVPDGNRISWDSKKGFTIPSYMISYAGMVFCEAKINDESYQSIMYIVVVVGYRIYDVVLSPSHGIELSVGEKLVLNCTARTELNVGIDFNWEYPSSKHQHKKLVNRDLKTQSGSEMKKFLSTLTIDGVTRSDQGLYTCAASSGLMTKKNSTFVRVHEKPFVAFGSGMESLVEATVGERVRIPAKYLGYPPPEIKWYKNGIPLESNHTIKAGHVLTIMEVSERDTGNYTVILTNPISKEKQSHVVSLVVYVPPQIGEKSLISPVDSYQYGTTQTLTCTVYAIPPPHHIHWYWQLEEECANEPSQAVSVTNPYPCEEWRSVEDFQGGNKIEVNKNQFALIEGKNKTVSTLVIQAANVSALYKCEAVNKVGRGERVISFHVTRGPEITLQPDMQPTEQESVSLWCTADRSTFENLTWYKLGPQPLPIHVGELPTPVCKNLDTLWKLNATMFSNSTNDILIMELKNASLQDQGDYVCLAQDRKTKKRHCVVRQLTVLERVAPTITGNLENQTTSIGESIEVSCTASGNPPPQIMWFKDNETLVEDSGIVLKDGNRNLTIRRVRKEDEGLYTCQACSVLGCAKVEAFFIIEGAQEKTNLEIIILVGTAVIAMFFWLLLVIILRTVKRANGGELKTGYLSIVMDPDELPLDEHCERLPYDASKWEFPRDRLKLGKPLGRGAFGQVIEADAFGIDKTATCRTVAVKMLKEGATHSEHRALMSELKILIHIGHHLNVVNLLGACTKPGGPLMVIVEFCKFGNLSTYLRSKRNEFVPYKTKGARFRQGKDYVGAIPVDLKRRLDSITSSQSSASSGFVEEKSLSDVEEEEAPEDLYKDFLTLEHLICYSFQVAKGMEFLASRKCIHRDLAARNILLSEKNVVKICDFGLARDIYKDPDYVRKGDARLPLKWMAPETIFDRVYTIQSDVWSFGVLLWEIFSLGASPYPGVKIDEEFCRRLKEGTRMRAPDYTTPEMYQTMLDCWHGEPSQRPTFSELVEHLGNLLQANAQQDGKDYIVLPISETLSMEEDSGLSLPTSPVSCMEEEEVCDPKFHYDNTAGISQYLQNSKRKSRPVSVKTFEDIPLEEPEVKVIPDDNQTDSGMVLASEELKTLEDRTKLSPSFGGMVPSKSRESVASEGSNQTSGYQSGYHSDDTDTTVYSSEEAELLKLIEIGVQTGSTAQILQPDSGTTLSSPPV

On to `Cc1ccc(NC(=O)c2ccc(NC(=O)CSc3nc4ccccc4c(=O)n3-c3ccc(C)cc3)cc2)cc1`, for which the concentration for half-maximal inhibition (IC50) (in general, the point on the concentration scale where inhibition reaches its midpoint) in the assay on HepG2 [1] was found to be 19 µM; in the assay on MCF7 [2], 28.4 µM; with HCT-116 [3], 17.4 µM.
Regarding `C/C(=N\NC(=O)c1cccc(Cl)c1)c1ccc(NC(=O)CSc2nc3ccccc3c(=O)n2-c2ccc(C)cc2)cc1`, the IC50 with HepG2 [1] is 33.8 µM; with MCF7 [2] it was 40.9 µM; in the assay on HCT-116 [3], 30.4 µM.
As to `Cc1ccc(-n2c(SCC(=O)Nc3ccc(C(=O)Nc4ccccc4)cc3)nc3ccccc3c2=O)cc1`, the IC50 in [4] is 1.37 µM; with HepG2 [1], 21.8 µM; in the assay with MCF7 [2], 26.9 µM; in the assay on HCT-116 [3], 16.6 µM.
Regarding `Cc1ccc(-n2c(SCC(=O)Nc3ccc(S(=O)(=O)Nc4nc(C)cc(C)n4)cc3)nc3ccccc3c2=O)cc1`, the IC50 is 0.707 µM in [4], 6.76 µM in the assay on HepG2 [1], 7.1 µM in the assay on MCF7 [2] and 5.24 µM in the assay on HCT-116 [3].
As for `Cc1ccc(-n2c(SCC(=O)Nc3ccc(C(=O)NNc4ccccc4)cc3)nc3ccccc3c2=O)cc1`, the IC50 in assay [4] is 1.21 µM; in the assay with HepG2 [1], 12.1 µM; with MCF7 [2], 16.1 µM; in the assay on HCT-116 [3] it was 9.4 µM.
Taken in the same sequence, the figures for `C/C(=N\NC(=O)c1ccccc1O)c1ccc(NC(=O)CSc2nc3ccccc3c(=O)n2-c2ccc(C)cc2)cc1` were 1.06 µM, 11.9 µM, 15.4 µM and 12.4 µM.
`C/C(=N\NC(=O)c1ccccc1)c1ccc(NC(=O)CSc2nc3ccccc3c(=O)n2-c2ccc(C)cc2)cc1`: the results for the IC50 in the assay with HepG2 [1], with MCF7 [2] and in the assay on HCT-116 [3] were 30.5 µM, 35.9 µM and 29 µM, respectively.
The corresponding values for `CNC(=O)c1cc(Oc2ccc(NC(=O)Nc3ccc(Cl)c(C(F)(F)F)c3)cc2)ccn1` [SORAFENIB] are 7.31 µM, 7.21 µM and 9.4 µM.
`Cc1ccc(-n2c(SCC(=O)Nc3ccc(C(=O)NCc4ccccc4)cc3)nc3ccccc3c2=O)cc1`: the IC50 in assay [4] is 1.4 µM; with HepG2 [1], 17.4 µM; with MCF7 [2] it was 18.3 µM; in the assay on HCT-116 [3] it was 13.4 µM.
Take `COc1cccc2c1C(=O)c1c(O)c3c(c(O)c1C2=O)C[C@@](O)(C(=O)CO)C[C@@H]3O[C@H]1C[C@H](N)[C@H](O)[C@H](C)O1` [DOXORUBICIN]: the IC50 in the assay on HCT-116 [3] came to 9.63 µM.
On to `C/C(=N\NC(=O)c1ccc(Cl)cc1)c1ccc(NC(=O)CSc2nc3ccccc3c(=O)n2-c2ccc(C)cc2)cc1`, for which the IC50 in the assay on HepG2 [1] stood at 41.6 µM; in the assay with MCF7 [2], 44 µM; in the assay on HCT-116 [3], 37.1 µM.
Regarding `C/C(=N\NC(=O)c1ccccc1Cl)c1ccc(NC(=O)CSc2nc3ccccc3c(=O)n2-c2ccc(C)cc2)cc1`, the figures for the IC50 with HepG2 [1], in the assay on MCF7 [2] and in the assay with HCT-116 [3] were 22.6 µM, 23 µM and 17.1 µM, respectively.
Consider `C/C(=N\NC(=O)c1cc([N+](=O)[O-])ccc1Cl)c1ccc(NC(=O)CSc2nc3ccccc3c(=O)n2-c2ccc(C)cc2)cc1`, for which the “Ratio IC50” value was 3.88 in the assay with HepG2 [5]; 1.84 with MCF7 [6]; 5.59 with HCT-116 [7]; 1.96 with MCF7 [8]; 5.73 with HCT-116 [9]; 4.39 with HepG2 [10]. Further, the IC50 was 0.452 µM in [4], 1.88 µM in the assay with HepG2 [1], 3.91 µM in the assay with MCF7 [2] and 1.68 µM in the assay with HCT-116 [3].
Take `CC(=O)c1ccc(NC(=O)CSc2nc3ccccc3c(=O)n2-c2ccc(C)cc2)cc1`: the IC50 was 1.78 µM in assay [4], 12.3 µM with HepG2 [1], 13.5 µM in the assay with MCF7 [2] and 8.27 µM with HCT-116 [3].
As for `Cc1ccc(-n2c(SCC(=O)Nc3ccc(C(=O)NC4CCCCC4)cc3)nc3ccccc3c2=O)cc1`, the IC50 in the assay on HepG2 [1] stood at 16.5 µM; with MCF7 [2], 24.9 µM; with HCT-116 [3], 14.1 µM.
Taken in the same sequence, the figures for `Cc1ccc(-n2c(SCC(=O)Nc3ccc(S(=O)(=O)Nc4ccccn4)cc3)nc3ccccc3c2=O)cc1` were 30 µM, 30.6 µM and 24.1 µM.
For `Cc1ccc(-n2c(SCC(=O)Nc3ccc(C(=O)NNC(=O)c4ccccc4O)cc3)nc3ccccc3c2=O)cc1`, the IC50 in assay [4] is 1.07 µM; in the assay on HepG2 [1], 11.7 µM; with MCF7 [2], 14.4 µM; in the assay with HCT-116 [3], 10.8 µM.
Take `CC(=O)NS(=O)(=O)c1ccc(NC(=O)CSc2nc3ccccc3c(=O)n2-c2ccc(C)cc2)cc1`: the IC50 in assay [4] is 0.721 µM; in the assay with HepG2 [1] it was 4.19 µM; in the assay with MCF7 [2] it was 6.79 µM; in the assay on HCT-116 [3], 6.14 µM.
`Cc1ccc(-n2c(SCC(=O)Nc3ccc(C(=O)Nc4ccc(Cl)cc4)cc3)nc3ccccc3c2=O)cc1`: the 50% inhibitory concentration (IC50) is 0.685 µM in assay [4], 4.12 µM in the assay with HepG2 [1], 5.99 µM in the assay on MCF7 [2] and 3.67 µM in the assay on HCT-116 [3].
Consider `CCOC(=O)c1ccc(NC(=O)c2ccc(NC(=O)CSc3nc4ccccc4c(=O)n3-c3ccc(C)cc3)cc2)cc1`, for which the IC50 turned out to be 21.5 µM with HepG2 [1], 23.7 µM with MCF7 [2] and 17 µM in the assay on HCT-116 [3].
As to `C/C(=N\NC(N)=S)c1ccc(NC(=O)CSc2nc3ccccc3c(=O)n2-c2ccc(C)cc2)cc1`, the IC50 in [4] is 1 µM; in the assay with HepG2 [1], 8.38 µM; in the assay with MCF7 [2], 9.89 µM; with HCT-116 [3], 8.32 µM.
